The values below come from ChEMBL document CHEMBL4376807, “Hydroxamic Acid Derivatives of β-Carboline/Hydroxycinnamic Acid Hybrids Inducing Apoptosis and Autophagy through the PI3K/Akt/mTOR Pathways” (J Nat Prod, 2019).

Test [1] deals with Bel-7402. The experiment in a line: Induction of apoptosis in human Bel7402 cells assessed as decrease in Bcl-2 expression after 72 hrs by Western blot analysis. It is filed as functional, cell-based. Put shortly: (§1)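 Subconfluent Bel7402 cells (1.5 × 10^5/mL) exposed to vehicle or compound for 72 h, then lysed. Lysates (0.05 mg/lane) run on 12% SDS-PAGE, transferred to nitrocellulose, blocked in 5% nonfat milk. Probed for Bax, Bcl-2, cleaved caspase-3 and cleaved PARP, with HRP secondary and chemiluminescence. Levels normalized to β-actin; three separate assays, mean ± SD.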
On the technique in general: A western blot detects proteins with antibodies after separation by electrophoresis.

Test [2] concerns Bel-7402. The experiment in a line: Induction of apoptosis in human Bel7402 cells assessed as annexin-V positive cells at 5 uM after 72 hrs by Annexin-V/PI staining based flow cytometry relative to control. Format: functional. In a few lines: (§2)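 Bel7402 cells (10 000) cultured overnight, then exposed to compound at 1.0 or 5.0 μM, or vehicle, for 72 h. Harvested, stained with annexin-V APC and 7-AAD for 15 min. Apoptotic percentage measured by flow cytometry (APC ex 633/em 660 nm; 7-AAD ex 488/em 647 nm). Three separate assays, mean ± SD.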
A general note: In flow cytometry, cells or beads pass a laser one at a time.

In test [3] the test system is Bel-7402. Description: Induction of autophagy in human Bel7402 cells assessed as upregulation of LC3-2 level at 5 uM after 24 to 72 hrs by Western blot analysis. It is filed as functional, cell-based. Put shortly:
(§3)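 Bel7402 cells (1.5 × 10^5/mL) exposed to compound at indicated doses, or vehicle, for 24 or 72 h. Lysates (0.05 mg/lane) separated on 12% SDS-PAGE, blotted to nitrocellulose, blocked in 5% milk. Probed with anti-LC3, anti-p62 and anti-beclin-1, HRP secondary, chemiluminescent detection. Levels quantified relative to β-actin; three separate assays, mean ± SD.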

In test [4] the test system is Bel-7402. Description: Induction of autophagy in human Bel7402 cells assessed as upregulation of LC3-2 level at 1 uM after 24 to 72 hrs by Western blot analysis. Format: functional, cell-based. In a few lines: as §3
Test [5] has as its target Histone deacetylase (Homo sapiens) (UniProt Q13547+O15379+Q9UBN7+Q92769+Q9UQL6+Q8WUI4+Q9BY41+Q96DB2+P56524+Q9UKV0+Q969S8). The experiment in a line: Inhibition of HDAC in human Bel7402 cells assessed as increase in acetylated histone h3 expression incubated for 72 hrs by Western blot analysis. Format: cell-based. Put shortly: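 Bel7402 cells exposed to vehicle or compound (1.0 and 3.0 μM) for 72 h, with SAHA 5.0 μM as reference. Lysates (0.05 mg/lane) run on 12% SDS-PAGE and transferred to nitrocellulose. Probed with anti-acetyl-H3 and anti-acetyl-α-tubulin, HRP secondary, chemiluminescence. Quantified from three separate assays, mean ± SD.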

Test [6] deals with L02. Description: Cytotoxicity against human LO2 cells after 72 hrs by MTT assay. The note with it: L02, 72 h. Format: functional, cell-based. In a few lines:
(§4)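 Cells grown in DMEM with 10% heat-inactivated FBS, penicillin/streptomycin, 37 °C, 5% CO2. Seeded at 10^4 cells/mL overnight, then exposed to a range of compound concentrations for 72 h; 0.1% DMSO negative control. MTT (5 mg/mL stock) added, absorbance read at 570 nm; percent inhibition from three independent experiments, mean ± SD.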
On the technique in general: Tetrazolium assays rely on reduction of a dye to a coloured formazan, in cell work by metabolically active cells.

The subject of test [7] is Bel-7402. The experiment in a line: Induction of apoptosis in human Bel7402 cells assessed as annexin-V positive cells at 1 uM after 72 hrs by Annexin-V/PI staining based flow cytometry relative to control. It is filed as functional. In a few lines:
as §2

Test [8] can be described thus: Inhibition of PI3K/AKT/mTOR signaling in human Bel7402 cells assessed as reduction in mTOR phosphorylation after 24 to 72 hrs by Western blot analysis. Format: cell-based. In a few lines:
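Bel7402 cells (1.5 × 10^5/mL) exposed to compound at 1.0 and 2.5 μM for 24 or 72 h. Lysates (0.05 mg/lane) separated on 12% SDS-PAGE and blotted to nitrocellulose. Probed for total Akt, phospho-Akt (Ser473), total mTOR and phospho-mTOR, HRP secondary, chemiluminescent detection. Quantified from three separate assays, mean ± SD.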

Test [9] relates to Bel-7402. Description: Induction of apoptosis in human Bel7402 cells assessed as increase in cleaved caspase-3 level at 5 uM after 72 hrs by Western blot analysis. Format: functional, cell-based. In a few lines:
as §1

The target in test [10] is T1, Histone deacetylase 8 (Homo sapiens, UniProt Q9BY41).
T1 sequence (Q9BY41 whole entry): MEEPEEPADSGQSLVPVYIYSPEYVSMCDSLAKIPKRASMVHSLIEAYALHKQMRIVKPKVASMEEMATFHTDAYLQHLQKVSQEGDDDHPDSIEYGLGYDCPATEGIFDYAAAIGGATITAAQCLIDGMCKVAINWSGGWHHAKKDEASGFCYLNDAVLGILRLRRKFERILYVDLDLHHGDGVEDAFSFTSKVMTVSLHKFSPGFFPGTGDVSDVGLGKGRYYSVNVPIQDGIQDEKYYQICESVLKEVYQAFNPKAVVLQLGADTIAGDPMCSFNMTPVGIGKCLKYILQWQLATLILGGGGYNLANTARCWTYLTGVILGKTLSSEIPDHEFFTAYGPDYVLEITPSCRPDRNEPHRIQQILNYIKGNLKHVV
Description: Inhibition of human HDAC8 using Boc-Lys (Ac)-AMC as substrate incubated for 60 mins by fluorimetric assay.

Test [11] deals with SMMC-7721. The experiment in a line: Antiproliferative activity against human SMMC7721 cells after 72 hrs by MTT assay. Format: functional, cell-based. As to conditions: SMMC-7721, 72 h.
Test [12] concerns Bel7402/5-FU. Description: Antiproliferative activity against human Bel7402/5-FU cells at 0.2 to 5 uM after 72 hrs by MTT assay. Format: functional, cell-based. Put shortly: as §4
Test [13] concerns Bel-7402. Description: Induction of apoptosis in human Bel7402 cells assessed as increase in cleaved caspase-3 level at 1 uM after 72 hrs by Western blot analysis. It is filed as functional, cell-based. Put shortly:
as §1

Calls of active or inactive are those of the source. No cut-off for these calls is given here. A value given as a limit tells only on which side of the number the result lay.

Usually IC50 stands for the concentration at which inhibition is half-maximal. A high value points to weaker potency. For the compound `COc1ccc(-c2nc(NCCCOc3ccc(/C=C/C(=O)NO)cc3OC)cc3c2[nH]c2ccccc23)cc1`, the Activity entry in [1] was “Dose-dependent effect”; in test [2], 73.8%; in [7] it was 49.6%. The result in test [3], in test [4], in test [9], in test [12] and in test [13] was Active. Further, the inhibition result in test [5] and in test [8] was “Dose-dependent effect” in each case. Further, the figures for the IC50 in test [6], in test [10] and in [11] were more than 25 µM, more than 1 µM and 2.9 µM, respectively.
